Data on 11 compounds can be found in ChEMBL document CHEMBL3877334, “Structural Requirements of HDAC Inhibitors: SAHA Analogues Modified at the C2 Position Display HDAC6/8 Selectivity” (ACS Med Chem Lett, 2017).

Each structure is given as a SMILES string. Active and inactive are the calls of the source. The calls are words filed in the database; no cut-off is given here.

Assay [1] in a line: cells. In kind it is functional, cell-based. To be noted: Homo sapiens, Jurkat, 44 h.
Assay [2] deals with HeLa S3. The assay is described as follows: Selectivity ratio of IC50 for HDAC1 in human HeLaS3 cells to IC50 for HDAC6 in human HeLaS3 cells. It is filed as cell-based. Summed up: (§1)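 Ratio of IC50 values measured with the ELISA-based HDAC activity assay using mammalian-derived HDAC isoforms. Each IC50 is the mean of at least two independent trials with standard error.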
Assay [3] can be described thus: cells. It is filed as functional, cell-based. To be noted: Homo sapiens, MOLM-13, 44 h.
The target of assay [4] is T1, Protein deacetylase HDAC6 (Homo sapiens) (UniProt Q9UBN7).
T1 sequence (whole entry): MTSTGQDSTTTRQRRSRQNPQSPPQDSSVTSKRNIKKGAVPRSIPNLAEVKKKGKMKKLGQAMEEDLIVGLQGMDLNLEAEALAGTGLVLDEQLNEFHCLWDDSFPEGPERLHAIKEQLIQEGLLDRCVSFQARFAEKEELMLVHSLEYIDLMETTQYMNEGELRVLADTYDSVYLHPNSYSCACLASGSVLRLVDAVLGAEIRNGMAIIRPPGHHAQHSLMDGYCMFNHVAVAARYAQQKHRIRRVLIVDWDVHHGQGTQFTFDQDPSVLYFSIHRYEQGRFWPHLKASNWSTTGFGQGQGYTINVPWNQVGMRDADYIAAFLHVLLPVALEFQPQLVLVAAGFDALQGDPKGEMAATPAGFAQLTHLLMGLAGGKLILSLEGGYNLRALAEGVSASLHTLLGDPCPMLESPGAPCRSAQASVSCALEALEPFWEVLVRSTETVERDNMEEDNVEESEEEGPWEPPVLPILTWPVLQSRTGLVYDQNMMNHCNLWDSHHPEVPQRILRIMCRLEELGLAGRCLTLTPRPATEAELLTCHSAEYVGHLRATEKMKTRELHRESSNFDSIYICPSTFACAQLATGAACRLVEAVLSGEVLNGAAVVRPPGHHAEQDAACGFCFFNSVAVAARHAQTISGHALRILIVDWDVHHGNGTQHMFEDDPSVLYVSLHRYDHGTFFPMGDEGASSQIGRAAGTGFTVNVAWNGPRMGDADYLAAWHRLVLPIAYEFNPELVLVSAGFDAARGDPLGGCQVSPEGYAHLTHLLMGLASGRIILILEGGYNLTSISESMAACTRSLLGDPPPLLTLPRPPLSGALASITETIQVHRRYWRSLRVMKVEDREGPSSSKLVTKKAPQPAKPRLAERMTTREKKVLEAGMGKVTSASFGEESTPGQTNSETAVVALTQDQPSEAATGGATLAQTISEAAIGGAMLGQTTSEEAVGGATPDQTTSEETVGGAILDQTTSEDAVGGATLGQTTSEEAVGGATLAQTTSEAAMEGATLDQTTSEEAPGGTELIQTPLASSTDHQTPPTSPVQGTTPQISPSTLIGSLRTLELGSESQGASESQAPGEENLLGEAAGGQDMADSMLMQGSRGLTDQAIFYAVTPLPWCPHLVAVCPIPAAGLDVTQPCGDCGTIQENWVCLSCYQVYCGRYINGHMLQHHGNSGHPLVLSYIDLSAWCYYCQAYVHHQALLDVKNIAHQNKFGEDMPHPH
The assay is described as follows: Inhibition of HDAC6 in human HeLaS3 cells at 5 uM preincubated for 15 mins followed by HDAC-Glo substrate addition measured after 30 to 45 mins by ELISA. To be noted: HeLa S3. It is filed as cell-based. Summed up: (§2)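 ELISA-based HDAC activity assay using mammalian-derived HDAC1, -2, -3 and -6. Each analogue was screened at a single concentration, 5 or 10 μM. Data are mean percent deacetylase activity from at least three independent trials with standard error.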
For orientation: An ELISA detects its analyte on a solid surface through an enzyme-linked reagent.

Assay [5] has as its system HeLa S3. The assay is described as follows: Selectivity ratio of IC50 for HDAC3 in human HeLaS3 cells to IC50 for full length human C-terminal His-tag HDAC8 expressed in baculovirus expression system.
Assay [6] can be described thus: Cytotoxicity against human Jurkat cells assessed as cell viability at 10 uM after 44 hrs by MTT assay relative to control. In kind it is functional. To be noted: read-out: Activity. Summed up: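 MTT viability assay in Jurkat cells at 1 and 10 μM. Data are mean percent viability from at least three independent trials with standard error.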
Assay [7] deals with T2, Histone deacetylase 8 (Homo sapiens, UniProt Q9BY41).
T2 sequence (Q9BY41 whole entry): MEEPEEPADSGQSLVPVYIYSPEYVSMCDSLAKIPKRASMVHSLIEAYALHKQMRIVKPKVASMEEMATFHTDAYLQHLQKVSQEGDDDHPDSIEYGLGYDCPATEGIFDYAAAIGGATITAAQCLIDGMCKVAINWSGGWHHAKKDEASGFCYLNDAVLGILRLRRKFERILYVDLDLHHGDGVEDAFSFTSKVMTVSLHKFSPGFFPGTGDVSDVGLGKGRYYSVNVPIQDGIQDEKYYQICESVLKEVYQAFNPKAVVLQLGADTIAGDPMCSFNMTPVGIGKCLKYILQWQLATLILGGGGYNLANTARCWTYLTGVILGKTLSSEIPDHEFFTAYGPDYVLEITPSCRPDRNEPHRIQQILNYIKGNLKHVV
The assay is described as follows: Inhibition of full length human C-terminal His-tag HDAC8 expressed in baculovirus expression system preincubated for 15 mins followed by HDAC-Glo substrate addition measured after 30 to 45 mins by ELISA.

The test system of assay [8] is HeLa S3. The assay is described as follows: Selectivity ratio of IC50 for HDAC2 in human HeLaS3 cells to IC50 for HDAC6 in human HeLaS3 cells. It is filed as cell-based. Summed up:
as §1

In assay [9] the target is Histone deacetylase 1 (Homo sapiens, UniProt Q13547). The assay is described as follows: Inhibition of HDAC1 in human HeLaS3 cells preincubated for 15 mins followed by HDAC-Glo substrate addition measured after 30 to 45 mins by ELISA. It is filed as cell-based, HeLa S3.
Sequence of Histone deacetylase 1 (Q13547 whole entry): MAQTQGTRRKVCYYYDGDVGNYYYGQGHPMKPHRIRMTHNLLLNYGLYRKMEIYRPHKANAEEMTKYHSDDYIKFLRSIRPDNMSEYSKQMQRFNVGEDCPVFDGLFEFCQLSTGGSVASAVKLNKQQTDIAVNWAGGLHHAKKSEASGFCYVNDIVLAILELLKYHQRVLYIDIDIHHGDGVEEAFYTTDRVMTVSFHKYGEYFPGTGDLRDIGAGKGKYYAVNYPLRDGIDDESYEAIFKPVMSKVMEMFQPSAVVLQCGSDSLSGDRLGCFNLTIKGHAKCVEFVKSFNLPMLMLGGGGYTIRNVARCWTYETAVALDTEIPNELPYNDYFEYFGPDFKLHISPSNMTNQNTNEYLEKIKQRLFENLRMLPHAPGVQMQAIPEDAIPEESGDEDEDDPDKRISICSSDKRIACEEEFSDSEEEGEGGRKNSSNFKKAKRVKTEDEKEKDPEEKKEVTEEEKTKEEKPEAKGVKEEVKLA
Assay [10] relates to HeLa S3. The assay is described as follows: Selectivity ratio of IC50 for HDAC1 in human HeLaS3 cells to IC50 for full length human C-terminal His-tag HDAC8 expressed in baculovirus expression system.
The subject of assay [11] is HeLa S3. The assay is described as follows: Selectivity ratio of IC50 for HDAC2 in human HeLaS3 cells to IC50 for full length human C-terminal His-tag HDAC8 expressed in baculovirus expression system.
Assay [12] concerns the target T3, Protein deacetylase HDAC6 (Homo sapiens, UniProt Q9UBN7).
T3 sequence (Q9UBN7 whole entry): T1 sequence (whole entry)
The assay is described as follows: Inhibition of HDAC6 in human HeLaS3 cells preincubated for 15 mins followed by HDAC-Glo substrate addition measured after 30 to 45 mins by ELISA. In kind it is cell-based, HeLa S3.

In assay [13] the target is T1, Protein deacetylase HDAC6 (Homo sapiens). The assay is described as follows: Inhibition of HDAC6 in human U937 cells assessed as increase in alpha-tubulin acetylation at Lys-40 residue at 30 uM after 18 hrs by Western blot method. To be noted: U-937. It is filed as cell-based. Summed up:
(§3)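 U937 myeloid leukemia cells were treated with compound, with a 1% DMSO control. For the concentration series the range was 10–60 μM. Cells were then lysed, run on SDS-PAGE and Western blotted for acetyl-α-tubulin and acetyl-histone H3, with GAPDH as load control. Band intensities were quantified as fold increase, given as mean of four independent trials with standard error.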
On the technique in general: In western blotting, separated proteins are transferred to a membrane and probed.

Assay [14] deals with HeLa S3. The assay is described as follows: Selectivity ratio of IC50 for HDAC3 in human HeLaS3 cells to IC50 for HDAC6 in human HeLaS3 cells. In kind it is cell-based. Summed up:
as §1

The target in assay [15] is T1, Protein deacetylase HDAC6 (Homo sapiens). The assay is described as follows: Inhibition of HDAC6 in human U937 cells assessed as increase in alpha-tubulin acetylation at Lys-40 residue after 18 hrs by Western blot method. In kind it is cell-based. To be noted: U-937. Summed up: as §3
The target of assay [16] is Histone deacetylase 2 (Homo sapiens, UniProt Q92769). The assay is described as follows: Inhibition of HDAC2 in human HeLaS3 cells preincubated for 15 mins followed by HDAC-Glo substrate addition measured after 30 to 45 mins by ELISA. It is filed as cell-based, HeLa S3.
Sequence of Histone deacetylase 2 (Q92769 whole entry): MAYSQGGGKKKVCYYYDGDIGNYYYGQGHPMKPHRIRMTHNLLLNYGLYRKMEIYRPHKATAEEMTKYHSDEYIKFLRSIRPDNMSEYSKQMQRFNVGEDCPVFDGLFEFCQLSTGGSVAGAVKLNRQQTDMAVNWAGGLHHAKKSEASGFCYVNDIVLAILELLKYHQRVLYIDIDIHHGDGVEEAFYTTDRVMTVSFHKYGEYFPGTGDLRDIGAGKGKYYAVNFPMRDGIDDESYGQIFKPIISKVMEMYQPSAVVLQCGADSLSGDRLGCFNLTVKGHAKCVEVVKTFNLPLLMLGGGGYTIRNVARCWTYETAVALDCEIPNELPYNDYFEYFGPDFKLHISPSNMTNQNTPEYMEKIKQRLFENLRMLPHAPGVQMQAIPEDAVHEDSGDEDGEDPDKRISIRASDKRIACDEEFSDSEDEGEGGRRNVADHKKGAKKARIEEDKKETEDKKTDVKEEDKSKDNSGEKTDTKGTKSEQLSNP
Assay [17] is described as follows: cells. In kind it is functional, cell-based. To be noted: Homo sapiens, U-937, 44 h.
The target in assay [18] is Histone deacetylase 3 (Homo sapiens, UniProt O15379). The assay is described as follows: Inhibition of HDAC3 in human HeLaS3 cells preincubated for 15 mins followed by HDAC-Glo substrate addition measured after 30 to 45 mins by ELISA. It is filed as cell-based, HeLa S3.
Sequence of Histone deacetylase 3 (O15379 whole entry): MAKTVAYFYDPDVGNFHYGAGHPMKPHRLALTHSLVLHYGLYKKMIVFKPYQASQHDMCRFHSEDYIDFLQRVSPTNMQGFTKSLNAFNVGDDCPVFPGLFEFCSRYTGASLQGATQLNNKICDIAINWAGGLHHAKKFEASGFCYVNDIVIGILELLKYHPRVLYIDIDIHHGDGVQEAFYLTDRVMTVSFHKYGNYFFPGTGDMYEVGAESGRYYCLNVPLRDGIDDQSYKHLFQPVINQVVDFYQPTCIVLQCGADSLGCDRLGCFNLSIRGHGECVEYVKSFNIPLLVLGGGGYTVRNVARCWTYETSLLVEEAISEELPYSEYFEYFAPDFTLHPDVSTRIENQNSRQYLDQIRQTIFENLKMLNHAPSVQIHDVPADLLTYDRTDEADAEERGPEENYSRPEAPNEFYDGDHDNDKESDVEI
Assay [19] deals with T1, Protein deacetylase HDAC6 (Homo sapiens). The assay is described as follows: Inhibition of HDAC6 in human HeLaS3 cells at 10 uM preincubated for 15 mins followed by HDAC-Glo substrate addition measured after 30 to 45 mins by ELISA. It is filed as cell-based. To be noted: HeLa S3. Summed up:
as §2

Broadly, the EC50 is the concentration needed to bring the measured effect to its halfway point. Low readings indicate a more potent agent, high ones a less potent agent. Broadly, the IC50 is the concentration that gives 50% inhibition. Higher therefore signals a need for much substance.

For the compound `CCCCCCC(CCCCCC(=O)Nc1ccccc1)C(=O)NO` (stereo not drawn), the concentration for a half-maximal effect (EC50) in [1] came to 11.8 µM; in assay [3], 10.5 µM; in [17] it was 13.8 µM. In addition, the Ratio IC50 in [2], in assay [5], in assay [8], in assay [10], in assay [11] and in assay [14] was 49 to 300 each time. The inhibition result in assay [4] and in [13] was “Active” throughout. In assay [6], the viability at 10 µM was found to be 47%. The half-maximal inhibitory concentration (IC50) was determined as 2 µM in assay [7]; 180 µM in assay [9]; 0.6 µM in [12]; 180 µM in [16]; 98 µM in assay [18]. Moreover, the inhibition result in assay [15] was “Dose-dependent effect”.
As to `CC(CCCCCC(=O)Nc1ccccc1)C(=O)NO` (stereo not drawn), the inhibition entry in assay [4] is “Active”.
Same read-out and setting: the result for `C=CCC(CCCCCC(=O)Nc1ccccc1)C(=O)NO` (stereo not drawn) reads “Active”.
Take `CCCCC(CCCCCC(=O)Nc1ccccc1)C(=O)NO` (stereo not drawn): the inhibition entry in assay [19] was “Active”.
With `CCC(CCCCCC(=O)Nc1ccccc1)C(=O)NO` (stereo not drawn), in assay [4], the inhibition entry is “Active”.
For the compound `O=C(CCCCCC(Cc1ccccc1)C(=O)NO)Nc1ccccc1` (stereo not drawn), the Ratio IC50 in assay [2], in assay [5], in assay [8], in assay [10], in [11] and in [14] was 33 to 92 in each case. In addition, the inhibition result in assay [4] and in assay [13] was “Active” in each case. Besides, the IC50 is 1.2 µM in assay [7]; 84 µM in [9]; 1.5 µM in assay [12]; 110 µM in assay [16]; 91 µM in [18].
With `CCCCCC(CCCCCC(=O)Nc1ccccc1)C(=O)NO` (stereo not drawn), the Ratio IC50 in assay [2], in [5], in [8], in assay [10], in [11] and in assay [14] was 33 to 92 in each case. In addition, the inhibition entry in assay [4] and in assay [13] was “Active” each time. Moreover, the IC50 in [7] is 1.3 µM; in [9], 48 µM; in assay [12], 0.85 µM; in assay [16] it was 58 µM; in assay [18], 43 µM.
In the case of `CCCCCC[C@@H](CCCCCC(=O)Nc1ccccc1)C(=O)NO`, the Ratio IC50 in assay [5], in assay [10] and in assay [11] was 106 to 187 in each case. The IC50 in assay [7] amounted to 3.1 µM; in assay [9] it was 330 µM; in assay [16], 580 µM; in [18], 530 µM.
For `C#CCC(CCCCCC(=O)Nc1ccccc1)C(=O)NO` (stereo not drawn), the inhibition entry in [4] is “Active”.
For the compound `CCCC(CCCCCC(=O)Nc1ccccc1)C(=O)NO` (stereo not drawn), the inhibition result in assay [4] is “Active”.
`CCCCCC[C@H](CCCCCC(=O)Nc1ccccc1)C(=O)NO` returned an IC50 in assay [7] of 0.71 µM.
